Measurements as given in ChEMBL document CHEMBL4196195, “( R)- N-(1-Methyl-2-hydroxyethyl)-13-( S)-methyl-arachidonamide (AMG315): A Novel Chiral Potent Endocannabinoid Ligand with Stability to Metabolizing Enzymes” (J Med Chem, 2018).
Active and inactive are the calls of the source.

Tests used:
Cannabinoid receptor 1 [1] = target: T1, Cannabinoid receptor 1 (Rattus norvegicus, UniProt P20272); experiment: Displacement of [3H]CP-55,940 from CB1 receptor in rat brain membranes in absence of FAAH inhibitor PMSF by radioligand binding assay; assay type: cell membranes, Membrane
Cannabinoid receptor 1 [2] = target: T1, Cannabinoid receptor 1; experiment: Displacement of [3H]CP-55,940 from CB1 receptor in rat brain membranes in presence of FAAH inhibitor PMSF by radioligand binding assay; assay type: cell membranes, Membrane
Cannabinoid receptor 2 [3] = target: Cannabinoid receptor 2 (Mus musculus, UniProt P47936); experiment: Displacement of [3H]CP-55,940 from mouse CB2 receptor expressed in HEK293 cell membranes in absence of FAAH inhibitor PMSF by radioligand binding assay
Procedure, shortened: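 Membranes from HEK293 cells expressing human or mouse CB2 (preparations lacking FAAH activity), competing against [3H]CP-55,940. IC50 by nonlinear regression, converted to Ki. Three independent experiments run in triplicate; Ki is the mean of the three.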

Cannabinoid receptor 2 [4] = target: Cannabinoid receptor 2 (Homo sapiens, UniProt P34972); experiment: Displacement of [3H]CP-55,940 from human CB2 receptor expressed in HEK293 cell membranes in absence of FAAH inhibitor PMSF by radioligand binding assay
[5] = target: T2, Prostaglandin G/H synthase 2 (Mus musculus, UniProt Q05769); experiment: Stability assessed as mouse COX2-mediated compound oxidation by measuring oxygen consumption by polarographic assay; assay type: ADME
T2 sequence (Q05769 whole entry): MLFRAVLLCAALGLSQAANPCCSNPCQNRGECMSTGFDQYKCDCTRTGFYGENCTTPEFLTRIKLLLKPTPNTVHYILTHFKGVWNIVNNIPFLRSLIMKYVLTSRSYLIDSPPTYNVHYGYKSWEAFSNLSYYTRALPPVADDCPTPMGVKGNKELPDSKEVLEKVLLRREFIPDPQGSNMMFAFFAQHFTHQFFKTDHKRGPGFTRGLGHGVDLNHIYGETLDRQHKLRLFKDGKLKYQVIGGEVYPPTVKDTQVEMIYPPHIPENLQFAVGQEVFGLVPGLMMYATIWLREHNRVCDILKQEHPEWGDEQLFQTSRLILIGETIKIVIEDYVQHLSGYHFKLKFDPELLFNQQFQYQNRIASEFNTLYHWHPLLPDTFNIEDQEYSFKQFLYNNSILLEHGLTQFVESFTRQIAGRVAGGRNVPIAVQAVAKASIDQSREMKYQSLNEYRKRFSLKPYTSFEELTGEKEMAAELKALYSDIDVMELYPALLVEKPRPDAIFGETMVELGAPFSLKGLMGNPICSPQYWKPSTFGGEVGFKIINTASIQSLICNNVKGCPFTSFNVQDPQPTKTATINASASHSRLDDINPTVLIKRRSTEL

Cannabinoid receptor 1 [6] = target: T1, Cannabinoid receptor 1; experiment: Agonist activity at rat CB1 receptor expressed in HEK293 cells assessed as inhibition of forskolin-induced cAMP accumulation incubated for 30 mins; assay type: functional, cell-based
Procedure, shortened: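 HEK293 cells stably expressing rCB1, harvested with nonenzymatic dissociation reagent, washed in HBSS, 1000–1500 cells/well. Test compound at various concentrations with forskolin (2 μM final) in stimulation buffer, 30 min at room temperature. cAMP read by TR-FRET (Eu-cAMP tracer plus ULight anti-cAMP, 60 min room temperature). Forskolin-stimulated cAMP set to 100%. EC50 from nonlinear regression; two independent experiments in triplicate.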

[7] = target: Cannabinoid receptor 1 (Rattus norvegicus) (UniProt P20272); experiment: Agonist activity at rat CB1 receptor expressed in HEK293 cells assessed as inhibition of forskolin-induced cAMP accumulation incubated for 30 mins relative to 500 nM CP-55,940; assay type: functional, cell-based
Mus musculus [8] = experiment: Antiallodynic activity in CD1 mouse model of CFA-induced inflammatory pain assessed as increase in CFA-reduced mechanical paw withdrawal threshold at 20 mg/kg, ip measured at 10 mins post injection; assay type: functional, organism-based
Procedure, shortened: (§1)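 Adult male mice (39 ± 10 g), wild-type CD1 or CB1 KO on CD1 background, single housed. CFA:saline 1:1 (20 μL) injected intraplantar into right hind paw; 48 h allowed before dosing. Drug given ip in 5 mL/kg, vehicle group included. Electronic von Frey (90 g probe) after ≥30 min habituation, read in duplicate per paw, at baseline, 48 h post-CFA and 10, 30, 60, 120 min post-dose. Two-way mixed ANOVA with Bonferroni post hoc tests.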

Mus musculus [9] = experiment: Antiallodynic activity in CD1 mouse model of CFA-induced inflammatory pain assessed as increase in CFA-reduced mechanical paw withdrawal threshold at 20 mg/kg, ip measured at 60 mins post injection; assay type: functional, organism-based; procedure, shortened: as §1
Mus musculus [10] = experiment: Antiallodynic activity in CD1 mouse model of CFA-induced inflammatory pain assessed as increase in CFA-reduced mechanical paw withdrawal threshold at 20 mg/kg, ip measured up to 30 mins post injection; assay type: functional, organism-based; procedure, shortened: as §1
Mus musculus [11] = experiment: Antiallodynic activity in CD1 mouse model of CFA-induced inflammatory pain assessed as increase in CFA-reduced mechanical paw withdrawal threshold at 20 mg/kg, ip measured at 120 mins post injection; assay type: functional, organism-based; procedure, shortened: as §1
[12] = target: T3, FAAH (fatty-acid amide hydrolase 1) (Homo sapiens, UniProt O00519); experiment: Stability assessed as human FAAH-mediated compound hydrolysis by LC-MS/MS analysis; assay type: ADME; details: human FAAH (fatty-acid amide hydrolase 1), read-out: Stability
T3 sequence (O00519 whole entry): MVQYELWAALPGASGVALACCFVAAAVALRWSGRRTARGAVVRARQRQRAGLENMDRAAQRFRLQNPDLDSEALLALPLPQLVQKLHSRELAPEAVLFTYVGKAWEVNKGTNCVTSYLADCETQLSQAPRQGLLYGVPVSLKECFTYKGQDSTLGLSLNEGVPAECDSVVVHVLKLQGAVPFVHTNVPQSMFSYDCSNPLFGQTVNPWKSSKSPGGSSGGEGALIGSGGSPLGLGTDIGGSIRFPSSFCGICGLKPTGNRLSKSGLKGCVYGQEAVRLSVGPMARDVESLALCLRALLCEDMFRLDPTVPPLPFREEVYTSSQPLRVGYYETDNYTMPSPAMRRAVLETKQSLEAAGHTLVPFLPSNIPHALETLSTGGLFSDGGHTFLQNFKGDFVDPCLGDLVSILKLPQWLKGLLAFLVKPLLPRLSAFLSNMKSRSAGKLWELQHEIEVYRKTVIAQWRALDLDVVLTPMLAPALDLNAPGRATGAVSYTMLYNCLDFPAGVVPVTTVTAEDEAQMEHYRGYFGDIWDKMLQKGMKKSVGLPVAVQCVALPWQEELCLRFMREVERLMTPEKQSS
Procedure, shortened: (§2)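 Expressed, partially purified rat or human FAAH incubated with compound, or AEA as reference substrate, for 30 min. Aliquots at time points quenched in acetonitrile to precipitate protein. Remaining compound measured by LC-MS/MS on a cyano column with 10 mM ammonium acetate pH 7.3/methanol at 0.5 mL/min.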

[13] = target: T4, FAAH (fatty-acid amide hydrolase 1) (Rattus norvegicus, UniProt P97612); experiment: Stability assessed as rat FAAH-mediated compound hydrolysis by LC-MS/MS analysis; assay type: ADME; details: rat FAAH (fatty-acid amide hydrolase 1), read-out: Stability; procedure, shortened: as §2
T4 sequence (P97612 whole entry): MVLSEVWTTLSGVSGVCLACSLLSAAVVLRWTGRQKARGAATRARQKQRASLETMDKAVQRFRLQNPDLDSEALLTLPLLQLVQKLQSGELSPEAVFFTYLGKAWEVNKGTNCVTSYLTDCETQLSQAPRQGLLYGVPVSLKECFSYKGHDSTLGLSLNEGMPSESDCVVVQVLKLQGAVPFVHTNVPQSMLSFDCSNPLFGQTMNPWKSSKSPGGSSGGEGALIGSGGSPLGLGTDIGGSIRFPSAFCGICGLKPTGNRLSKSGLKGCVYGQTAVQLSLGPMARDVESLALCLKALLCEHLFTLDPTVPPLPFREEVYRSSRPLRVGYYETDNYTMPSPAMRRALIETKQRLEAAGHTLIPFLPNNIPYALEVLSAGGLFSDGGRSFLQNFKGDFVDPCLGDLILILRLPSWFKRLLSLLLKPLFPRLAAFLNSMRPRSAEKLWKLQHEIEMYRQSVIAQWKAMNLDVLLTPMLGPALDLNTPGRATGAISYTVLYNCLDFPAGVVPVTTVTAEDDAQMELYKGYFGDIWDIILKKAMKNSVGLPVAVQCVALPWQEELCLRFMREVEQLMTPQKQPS

[14] = target: T3, FAAH (fatty-acid amide hydrolase 1); experiment: Stability assessed as half life for human FAAH-mediated compound hydrolysis by LC-MS/MS analysis; assay type: ADME; details: human FAAH (fatty-acid amide hydrolase 1); procedure, shortened: as §2
[15] = target: T4, FAAH (fatty-acid amide hydrolase 1); experiment: Stability assessed as half life for rat FAAH-mediated compound hydrolysis by LC-MS/MS analysis; assay type: ADME; details: rat FAAH (fatty-acid amide hydrolase 1); procedure, shortened: as §2
Mus musculus [16] = experiment: Antiallodynic activity in CD1 mouse model of CFA-induced inflammatory pain assessed as increase in CFA-reduced mechanical paw withdrawal threshold at 20 mg/kg, ip measured at 30 mins post injection; assay type: functional, organism-based; procedure, shortened: as §1

Sequence of Cannabinoid receptor 2 (Mus musculus, UniProt P47936) (P47936 whole entry): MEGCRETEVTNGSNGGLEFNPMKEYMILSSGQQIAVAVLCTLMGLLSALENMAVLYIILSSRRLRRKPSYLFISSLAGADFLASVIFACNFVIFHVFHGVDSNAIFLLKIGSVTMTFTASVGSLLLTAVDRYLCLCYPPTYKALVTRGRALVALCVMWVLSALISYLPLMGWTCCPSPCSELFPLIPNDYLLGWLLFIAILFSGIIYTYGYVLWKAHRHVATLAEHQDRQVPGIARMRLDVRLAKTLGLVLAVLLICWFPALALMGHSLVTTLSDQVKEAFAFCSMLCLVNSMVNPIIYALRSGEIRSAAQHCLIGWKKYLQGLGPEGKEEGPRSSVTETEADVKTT
Sequence of Cannabinoid receptor 1 (Rattus norvegicus) (P20272 whole entry): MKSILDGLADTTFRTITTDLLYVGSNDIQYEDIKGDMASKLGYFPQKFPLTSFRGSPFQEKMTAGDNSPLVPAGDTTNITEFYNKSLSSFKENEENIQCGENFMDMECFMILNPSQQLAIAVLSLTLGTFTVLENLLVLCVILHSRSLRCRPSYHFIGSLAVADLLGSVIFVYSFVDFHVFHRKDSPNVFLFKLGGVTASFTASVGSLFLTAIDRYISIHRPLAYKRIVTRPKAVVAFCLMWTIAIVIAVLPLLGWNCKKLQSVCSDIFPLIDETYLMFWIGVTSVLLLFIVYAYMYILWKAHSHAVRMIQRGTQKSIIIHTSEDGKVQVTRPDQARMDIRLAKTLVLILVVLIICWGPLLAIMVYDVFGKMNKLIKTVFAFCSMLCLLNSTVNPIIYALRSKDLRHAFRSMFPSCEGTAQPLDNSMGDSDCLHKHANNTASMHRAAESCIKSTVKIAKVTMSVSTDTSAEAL
T1 sequence (P20272 whole entry): as above
Sequence of Cannabinoid receptor 2 (Homo sapiens, UniProt P34972) (P34972 whole entry): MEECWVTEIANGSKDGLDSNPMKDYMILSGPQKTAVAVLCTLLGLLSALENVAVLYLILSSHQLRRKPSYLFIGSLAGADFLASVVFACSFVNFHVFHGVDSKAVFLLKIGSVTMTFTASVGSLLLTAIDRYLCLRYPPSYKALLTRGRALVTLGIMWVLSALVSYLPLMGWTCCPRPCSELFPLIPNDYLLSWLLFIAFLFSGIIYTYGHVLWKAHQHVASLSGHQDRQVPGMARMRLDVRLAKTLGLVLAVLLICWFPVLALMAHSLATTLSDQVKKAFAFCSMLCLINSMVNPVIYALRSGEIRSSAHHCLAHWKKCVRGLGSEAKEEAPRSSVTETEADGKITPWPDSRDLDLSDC

Structure (SMILES) | Ki (Cannabinoid receptor 1 [1]) [nM] | Ki (Cannabinoid receptor 1 [2]) [nM] | Ki (Cannabinoid receptor 2 [3]) [nM] | Ki (Cannabinoid receptor 2 [4]) [nM] | Stability [5] | Emax [7] | EC50 (Cannabinoid receptor 1 [6]; read-out: EC50) [nM] | also measured
CCCCC/C=C\C/C=C\[C@@H](C)/C=C\C/C=C\CCCC(=O)NCCO | > 1000 | > 1000 | > 1000 | > 1000 |  |  |  | 
CCCCC/C=C\C/C=C\C/C=C\[C@@H](C)/C=C\CCCC(=O)NCCO | > 1000 | 520 | > 1000 | 188 | Stable | inactive |  | EC50 (Cannabinoid receptor 1 [6]; hek293): Not Active
C[C@H](/C=C\C/C=C\C/C=C\CCCC(=O)NC1CC1)/C=C\CCCCCN=[N+]=[N-] | 10.5 | 6.3 | 13.3 | 8.5 |  | 85% | 1.9 | 
CCCCC/C=C\C/C=C\C/C=C\C/C=C\CCCC(=O)N[C@H](C)CO [METHANANDAMIDE] |  |  | > 1000 |  |  |  |  | Activity (Mus musculus [8]): Active; Activity (Mus musculus [9]): Active; Activity (Mus musculus [10]): Active; Activity (Mus musculus [11]): inactive
CCCCC/C=C\[C@H](C)/C=C\C/C=C\C/C=C\CCCC(=O)NC1CCC1 | 17.6 | 23.1 | 90 | 6.8 | Stable | 92% | 36.1 | half-life [12]: 30 min
CCCCC/C=C\C/C=C\C/C=C\[C@@H](C)/C=C\CCCC(=O)N[C@H](C)CO | 29.3 | 21.4 | > 1000 | 120 | Stable | 98% | 58.3 | 
C[C@H](/C=C\C/C=C\C/C=C\CCCC(=O)N[C@H](C)CO)/C=C\CCCOc1ccccc1 | 65 | 83 | > 1000 | 286 |  |  |  | 
CCCCC/C=C\C/C=C\C/C=C\[C@H](C)/C=C\CCCC(=O)N[C@H](C)CO | 4.6 | 2.2 | 19.8 | 12.8 | Stable | 100% | 28.4 | half-life [12]: 30 min; half-life [13]: 30 min
CCCCC/C=C\[C@H](C)/C=C\C/C=C\C/C=C\CCCC(=O)NC1CCCC1 | 123 | 79 | 387 | 139 |  |  |  | half-life [12]: 30 min
CCCCC/C=C\C/C=C\[C@H](C)/C=C\C/C=C\CCCC(=O)NCCO | > 1000 | > 1000 | > 1000 | > 1000 |  |  |  | 
CCCCC/C=C\C/C=C\C/C=C\C/C=C\CCCC(=O)NCCO [ANANDAMIDE] |  |  | > 1000 |  |  | 61% |  | Activity (Mus musculus [8]): Active; half-life [14]: 13.2 min; half-life [15]: 12.1 min; Activity (Mus musculus [16]): inactive
CCCCC/C=C\[C@@H](C)/C=C\C/C=C\C/C=C\CCCC(=O)N[C@H](C)CO | > 1000 | > 1000 | > 1000 |  |  |  |  | 
CCCCC/C=C\[C@H](C)/C=C\C/C=C\C/C=C\CCCC(=O)NC1CC1 | 14.7 | 1.5 | 57.5 | 4.3 | Stable | 88% | 0.3 | half-life [14]: 25.2 min
C[C@H](/C=C\C/C=C\C/C=C\CCCC(=O)NC1CC1)/C=C\CCCCCN=C=S | 20.3 | 15.6 | 47.7 | 22.1 |  |  |  | 
CCCCC/C=C\[C@H](C)/C=C\C/C=C\C/C=C\CCCC(=O)NCCCl | 45.3 | 3.9 | 401 | 10.4 |  |  |  | 
CCCCC/C=C\[C@H](C)/C=C\C/C=C\C/C=C\CCCC(=O)NCCO | > 1000 | 4.8 | 137 | 50.5 | Stable | 88% | 13.2 | half-life [14]: 13.5 min
C#CCNC(=O)CCC/C=C\C/C=C\C/C=C\[C@@H](C)/C=C\CCCCC | 8.6 | 4.3 | 74 | 11.2 |  | 89% | 10.4 | half-life [12]: 30 min
CCCCC/C=C\[C@@H](C)/C=C\C/C=C\C/C=C\CCCC(=O)NCCO | > 1000 | > 1000 | > 1000 | > 1000 |  | inactive |  | EC50 (Cannabinoid receptor 1 [6]; hek293): Not Active
CCCCC/C=C\C/C=C\C/C=C\[C@H](C)/C=C\CCCC(=O)NCCO | 326 | 1.7 | 7.5 | 24.7 | Stable | 100% | 4.8 | 
